# Screening data from PubChem.
# The list is not random: actives were taken first. Their share in the collection is about 1.2%.
# CHO-K1 Ca PAM – counter-screen for M1 PAMs: effect in parental CHO-K1 cells; ATP EC20, Fluo-8 calcium fluorescence; 0% at ATP EC20, 100% at ATP max; actives 0.02% (n = 360,000); activation, % at 3 µM;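 active = activation above the run cutoff, the mean activation of all test compounds plus 3 SD, cut at about 40% in these data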;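 note: peak over basal fluorescence ratio in a 140 s read after ATP addition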
# TRPML3 ag – agonists of human TRPML3 channel; Q8TDD5; HEK293 TRPML3-YFP, Fluo-8 calcium fluorescence; 100% = the carbachol control signal; activation, % at 3 µM; actives 0.29% (n = 220,000); AID 1448;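 active = activation above its plate's cutoff, the mean activation of the plate's test wells plus 3 SD, cut at about 12% in these data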;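 note: 0% = DMSO only wells and 100% = carbachol wells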
# Target sequence (Q8TDD5 whole entry, looked up): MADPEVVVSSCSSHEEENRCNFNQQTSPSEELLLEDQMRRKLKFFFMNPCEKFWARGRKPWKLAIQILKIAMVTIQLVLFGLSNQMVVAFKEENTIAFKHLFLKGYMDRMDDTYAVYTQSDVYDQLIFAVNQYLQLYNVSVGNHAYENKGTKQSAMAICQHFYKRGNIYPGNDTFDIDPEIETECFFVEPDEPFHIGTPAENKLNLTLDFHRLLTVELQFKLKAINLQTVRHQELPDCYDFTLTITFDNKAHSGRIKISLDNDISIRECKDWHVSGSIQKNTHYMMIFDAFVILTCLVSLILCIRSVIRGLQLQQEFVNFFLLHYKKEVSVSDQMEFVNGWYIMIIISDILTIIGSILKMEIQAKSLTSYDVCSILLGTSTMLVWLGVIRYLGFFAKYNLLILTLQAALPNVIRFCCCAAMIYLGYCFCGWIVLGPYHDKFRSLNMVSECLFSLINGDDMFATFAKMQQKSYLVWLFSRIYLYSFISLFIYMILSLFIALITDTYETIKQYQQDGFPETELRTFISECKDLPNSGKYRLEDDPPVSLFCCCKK
#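 Test system: TRPML3-YFP stable HEK293 cells. Doses: single point at 3 µM. Incubation: dye loading 1 h 37 °C then 30 min ambient, 125 s read. Signal: Fluo-8 calcium dye fluorescence, ex 470-495, em 515-575 nm. Measure: percent activation from peak-to-basal fluorescence ratio, scaled between DMSO and carbachol.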
# zfTRPN1 agonist – zebrafish TRPN1 (NompC) channel agonism; HEK293 zebrafish TRPN1-YFP, Fluo-8 calcium fluorescence; 100% = response to 87 µM carbachol; activation, % at 3 µM; actives 0.18% (n = 220,000);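 active = activation above its plate's cutoff, the mean activation of test wells on that plate plus 3 SD, cut at about 19% in these data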;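 note: 0% = DMSO alone and 100% = 87 µM carbachol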
#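 Control set: carbachol 87 µM as high control, DMSO as low control; system: HEK293 stable line with zebrafish TRPN1-YFP; read-out: % activation versus carbachol response; detection: intracellular calcium fluorescence with Fluo-8; doses: single test compound dose, 3 µM nominal, 0.3% DMSO; schedule: dye 1 h 37 °C plus 30 min RT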
# CHO-K1 Ca ag – M1 agonist counterscreen hit in parental CHO-K1 cells | activation, % at 3 µM | actives 0.48% (n = 360,000) | AID 602248 | Fluo-8 calcium fluorescence; scaled to maximal ATP response, vehicle zero; in the data active = activation above about 15%;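 note: untransfected CHO-K1 host cells lacking M1 receptor as counterscreen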
# CHO-K1 Ca antag – counter-screen for M1 antagonists: effect in parental CHO-K1 cells; actives 0.6% (n = 360,000); inhibition, % at 3 µM; ATP-induced calcium, Fluo-8 fluorescence; AID 602250;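 active = inhibition above a per-plate cutoff, the plate's mean sample inhibition plus 3 SD, cut at about 24% in these data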;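 note: 0% = DMSO plus EC80 ATP and 100% = DMSO alone without ATP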
# The depositor's hits bear a star; nt = not tested or not shown.
SMILES,CHO-K1 Ca PAM,TRPML3 ag,zfTRPN1 agonist,CHO-K1 Ca ag,CHO-K1 Ca antag
CCn1cc(/C=C(\NC(=O)c2ccccc2)C(=O)NCCCn2ccnc2)c2ccccc21,8,nt,nt,0,-3
COc1cc(Cl)ccc1OC1(C)CCN(Cc2cccn2-c2nccs2)C1 (centres undefined),1,nt,nt,1,-9
CCOC(=O)N1CCC(NC(=O)C2CCN(Cc3nc(-c4ccc(CC)cc4)oc3C)CC2)CC1,12,nt,nt,0,2
Cc1cc2oc(=O)cc(CN3CCCCCCC3)c2cc1Cl,15,nt,nt,1,-19
CCC(C)N1CCCC1C(=O)Nc1c(C)cc(C)cc1C (centres undefined),-10,0,1,-1,25*
CC(=O)Nc1ccc(S(=O)(=O)Nc2cccc3[nH]ncc23)cc1,-17,1,0,13,31*
CC(=O)c1ccc(N(C(=O)CS(=O)CC(=O)Nc2ccc(F)cc2)C(C(=O)NC2CCCCC2)c2cccs2)cc1 (centres undefined),-11,0,0,-1,25*
O=C(Cc1cccs1)Nn1c(Cc2cccs2)nc2ccccc2c1=O,-13,1,2,0,30*
Cc1ccc2sc(NC(=O)CN3C(=O)CCC3=O)nc2c1C,-6,2,1,1,29*
Clc1ccc2c(NCc3ccccc3)ccnc2c1,-1,nt,nt,17*,5
CC1/C(=N/O)CC(c2ccccc2)NC1c1ccccc1 (centres undefined),-6,0,-1,0,-5
CCN(CC)S(=O)(=O)c1cccc(NC(=O)COC(=O)c2cc(=O)c3ccccc3o2)c1,16,0,-1,0,-3
CCOc1ccccc1OCCCC(=O)N1CCN(S(=O)(=O)c2cc(F)ccc2F)CC1,-18,nt,nt,0,28*
N#CC(c1cccc(Cl)c1)c1ccc2c(C(F)(F)F)cc(C(F)(F)F)nc2n1 (centres undefined),-7,0,0,12,31*
COc1cc(Cn2c3ccc(NC(=O)CC(C)C(F)(F)F)cc3c(=O)n2C)ccc1F (centres undefined),10,nt,nt,9,-17
C=CCNc1nc(Nc2ccc([N+](=O)[O-])cc2)nc(OC)n1,-5,0,0,-1,29*
COc1ccc(CN2CCC[C@]3(N[C@H](c4ccc(C)cc4)[C@@H]4C(=O)N(Cc5ccccc5)C(=O)[C@@H]43)C2=O)cc1,2,nt,nt,1,1
Cc1ccc(NC(=O)Nc2ccc(F)cc2)cc1Cl,-6,5,4,12,26*
CCOC(=O)C1CCCN(C(=O)Cc2ccc(OC)c(OC)c2)C1 (centres undefined),8,1,-1,0,-7
CCOC(=O)C(=O)N(C)c1c(CC)nc2c(OCCC3CCCCC3)cccn12,17,nt,nt,-1,-9
COc1ccc(CCn2c(C3CCCCC3)nc3c(c(=O)c4ccccc4n3C)c2=O)cc1,5,12*,22*,9,-13
COc1cc(CN2CC(=O)N(c3cccc(Cl)c3C)C2=S)cc(OC)c1OC,3,nt,nt,23*,6
CN1CCN(C(=O)C2Cc3c(-c4ccc5c(c4)OCO5)ccnc3O2)CC1 (centres undefined),-11,nt,nt,0,2
O=C(CSc1nnc(COc2ccccc2F)n1-c1ccccc1)NC1CCS(=O)(=O)C1 (centres undefined),-13,0,-1,0,28*
CCOC(=O)COc1ccc2c(c1)C(=O)CC(C)(c1cccnc1)O2 (centres undefined),12,0,2,15*,-3
SMILES,CHO-K1 Ca PAM,TRPML3 ag,zfTRPN1 agonist,CHO-K1 Ca ag,CHO-K1 Ca antag
CCc1nc2ccc(C(=O)NCCCn3ccnc3)cn2c1N(C)CCC(C)C,-8,nt,nt,0,1
COC(=O)[C@]12CCCCC=C1N(Cc1ccc(Cl)cc1Cl)C(=O)[C@H](CC(=O)NCC1CCCCC1)C2,-5,nt,nt,0,-8
CC(CCc1ccccc1)NC(=O)CN1CCN(Cc2ccc(Cl)cc2)C1=O (centres undefined),-11,0,-2,0,28*
CC(=O)Nc1ccc(SCC(=O)Nc2ccccc2-c2ccccc2)cc1,-11,1,3,1,30*
COC(=O)c1ccccc1OCCCN(C)C,-11,1,2,0,27*
Cc1ccc(NC(=O)c2ccccc2NS(=O)(=O)c2ccc(F)cc2)cc1S(=O)(=O)N1CCCCC1,-4,3,6,12,26*
N#C/C(=C\c1ccc(N2CCOCC2)o1)C(=O)Nc1ccc(O)cc1,3,4,10,16*,5
CC1(c2ccc(OC(F)F)cc2)NC(=O)N(CC(=O)c2ccc3c(c2)OCO3)C1=O (centres undefined),-16,nt,nt,36*,0
CC(Nc1nc(-c2cccnc2)nc2ccccc12)c1ccccc1 (centres undefined),13,nt,nt,17*,7
CC1CCN(C(=O)c2ccc(NS(=O)(=O)c3ccccc3)cc2)CC1,-13,nt,nt,0,11
CSc1nc(Oc2cccc(C(F)(F)F)c2)cc(C(F)(F)F)n1,12,1,1,0,-2
COC(=O)C1=CN(Cc2ccccc2)C=C(C(=O)OC)C1c1ccc(OC)c(OC)c1,20,nt,nt,0,-5
CCOc1ccc(/C=N/NC(=O)c2nnn(-c3nonc3N)c2-c2cccs2)cc1,15,nt,nt,34*,0
CCC(CC)C(=O)N(C)c1c(C)nc2c(OCC3CCCCC3)cccn12,6,nt,nt,0,13
CCN1CCCC1CNC(=O)C(=O)NC (centres undefined),2,1,0,0,-12
COc1ccc(NC(=O)C2CCCCN2S(=O)(=O)c2ccc(F)cc2)c(OC)c1 (centres undefined),-4,0,-1,0,27*
Cc1cc(C)c(S(=O)(=O)N2CCCCC2)c(C)c1N(C)S(=O)(=O)c1ccccc1,10,55*,1,1,-12
Cc1ccc(-c2nc(CSCC(=O)N3CCN(c4ccccn4)CC3)c(C)o2)cc1,4,3,6,9,1
Cc1nc2ccccc2c2oc(C(=O)Nc3ccc4c(c3)OCCO4)cc12,7,0,0,0,2
CCOC(=O)CNC(=O)N1C[C@H]2CON(C)[C@H]2C[C@H]1c1ccccc1Br,13,nt,nt,0,-2
CCC1(c2ccc(F)cc2)NC(=O)N(CC(=O)Nc2ccccc2C)C1=O (centres undefined),26,nt,nt,16*,-12
Cc1c(CCOC(=O)c2ccccc2)sc[n+]1CC(=O)c1ccc(Br)cc1,-9,nt,nt,1,-6
O=C(Nc1ccc(OC(F)(F)F)cc1)N1CCN(c2ccnc3cc(Cl)ccc23)CC1,-21,0,2,5,27*
CCCc1nc2ccc(C)cn2c1Cc1cccc(Cl)c1,9,nt,nt,4,-7
O=C1CC(N2CCN(C3CC(=O)N(CCc4ccccc4)C3=O)CC2)C(=O)N1CCc1ccccc1 (centres undefined),-8,1,1,2,-1
COc1cc(/C=N/NC(=O)c2nc(-c3ccccc3)n(-c3ccccc3)n2)ccc1O,14,0,-1,1,-1
OC1CCC(NC(=S)Nc2ccc(SC(F)F)cc2)CC1 (centres undefined),4,0,0,0,-12
CSc1nnnn1CCn1nnnc1SC,-10,1,2,-1,36*
CCOC(=O)C1(CCCc2ccccc2)CCN(C(=O)CCC2=NNC(=O)CC2)CC1,3,2,3,25*,17
